The source made the active and inactive calls. No cut-off for these calls is given here.
How the values were obtained:
Alternaria solani [1] = test: Fungicidal activity against Alternaria solani assessed as inhibition of disease development in compound treated leaf pieces at 200 ppm relative to untreated control (tomato-preventative); format: functional
How it was run: (§1)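 Preventative leaf-piece test on host tissue (tomato, vine, wheat or barley). Formulated compound applied at 200, 60 and 20 ppm before spore inoculation. Disease scored 3–9 days after inoculation, depending on the pathogen, as percent inhibition of disease development versus untreated controls. Values are the mean across replicates.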

Puccinia triticina [2] = test: Fungicidal activity against Puccinia triticina assessed as inhibition of disease development in compound treated leaf pieces at 60 ppm relative to untreated control (wheat-preventative); format: functional; how it was run: as §1
Puccinia triticina [3] = test: Fungicidal activity against Puccinia triticina assessed as inhibition of disease development in compound treated leaf pieces at 20 ppm relative to untreated control (wheat-curative); format: functional
How it was run: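 Curative wheat leaf-piece test against Puccinia triticina. Leaf pieces inoculated with spores first, then treated with formulated compound at 200, 60 or 20 ppm. Disease scored 3–9 days after inoculation as percent inhibition versus untreated controls. Values are the mean across replicates.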

Digitaria sanguinalis = test: Herbicidal activity against Digitaria sanguinalis (hairy crabgrass) assessed as growth inhibition at 1 kg/ha postemergence treatment by glasshouse test; format: functional; settings: post-emergence, read-out: GI
How it was run: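 Glasshouse screen with pre- or postemergence application at 1.0 kg/ha. Result given as percent inhibition of plant growth; norflurazon and glyphosate used as controls.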

Poa annua = test: Herbicidal activity against Poa annua assessed as growth inhibition at 32 ppm by 96-well plate test; format: functional; settings: read-out: GI
How it was run: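 96-well plate herbicide screen: Arabidopsis thaliana at 10 ppm and Poa annua at 32 ppm, two replicates. Plates incubated seven days in a controlled-environment cabinet. Each replicate scored 0 (no visible effect) or 99 (herbicidal effect); values are the mean of the two. Atrazine used as reference.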

Uromyces viciae-fabae = test: Fungicidal activity against Uromyces viciae-fabae assessed as inhibition of mycelia growth at 100 ppm; format: functional, organism-based
How it was run: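 Leaf-piece assay on bean at 100 ppm, with compound applied before spore inoculation and two replicates. Each well scored 99 for complete inhibition, 55 for partial and 0 for none; value is the mean score across replicates.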

Phytophthora infestans = test: Fungicidal activity against Phytophthora infestans assessed as inhibition of disease development in compound treated leaf pieces at 20 ppm relative to untreated control (tomato-preventative); format: functional; how it was run: as §1
Plasmopara viticola = test: Fungicidal activity against Plasmopara viticola assessed as inhibition of disease development in compound treated leaf pieces at 20 ppm relative to untreated control (grapevine-preventative); format: functional; how it was run: as §1
Pyrenophora teres = test: Fungicidal activity against Pyrenophora teres assessed as inhibition of disease development in compound treated leaf pieces at 200 ppm relative to untreated control (barley-preventative); format: functional; how it was run: as §1
Brassica napus = test: Herbicidal activity against Brassica napus (oilseed rape) at 1.5 kg/ha preemergence treatment measured after 10 days by glasshouse test; format: functional; settings: pre-emergence, 240 h
How it was run: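 Glasshouse pre/postemergence test, each treatment in triplicate. Above-ground fresh weight measured 10 days after treatment. Result expressed as percent inhibition versus control, from 0 (no control) to 100 (complete control); glyphosate used as positive control.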

Parastagonospora nodorum = test: Fungicidal activity against Phaeosphaeria nodorum assessed as inhibition of disease development in compound treated leaf pieces at 20 ppm relative to untreated control (wheat preventative); format: functional; how it was run: as §1
Pythium dissimile = test: Fungicidal activity against Pythium dissimile assessed as inhibition of mycelia growth at 2 ppm; format: functional, organism-based
How it was run: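 Mycelial growth test in 96-well plates: compound incorporated into artificial growth medium at 2 ppm, two replicates per rate. Each well scored 99 for complete, 55 for partial or 0 for no inhibition. Values are the mean across replicates; azoxystrobin and prochloraz used as positive controls.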

Alternaria solani [4] = test: Fungicidal activity against Alternaria solani assessed as inhibition of disease development in compound treated leaf pieces at 20 ppm relative to untreated control (tomato-preventative); format: functional; how it was run: as §1

## CC(C)Nc1nc(Cl)nc(NCc2ccc(F)cc2)n1
Alternaria solani [1]
  inhibition at 200 ppm: 0%
Puccinia triticina [2]
  inhibition at 60 ppm: 20%
Puccinia triticina [3]
  inhibition at 20 ppm: 20%
Digitaria sanguinalis
  inhibition of growth at 1000 g/ha: 0%
Poa annua
  inhibition of growth at 32 ppm: 0%
Uromyces viciae-fabae
  inhibition: Active
Phytophthora infestans
  inhibition at 20 ppm: 0%
Plasmopara viticola
  inhibition at 20 ppm: 0%
Pyrenophora teres
  inhibition at 200 ppm: 0%
Brassica napus
  inhibition at 1500 g/ha: 100%
Parastagonospora nodorum
  inhibition at 20 ppm: 0%
Pythium dissimile
  inhibition: inactive
Alternaria solani [4]
  inhibition at 20 ppm: 0%
